Molecular target: T1, Sodium- and chloride-dependent glycine transporter 2 (Homo sapiens, UniProt Q9Y345)
T1 sequence (Q9Y345 whole entry): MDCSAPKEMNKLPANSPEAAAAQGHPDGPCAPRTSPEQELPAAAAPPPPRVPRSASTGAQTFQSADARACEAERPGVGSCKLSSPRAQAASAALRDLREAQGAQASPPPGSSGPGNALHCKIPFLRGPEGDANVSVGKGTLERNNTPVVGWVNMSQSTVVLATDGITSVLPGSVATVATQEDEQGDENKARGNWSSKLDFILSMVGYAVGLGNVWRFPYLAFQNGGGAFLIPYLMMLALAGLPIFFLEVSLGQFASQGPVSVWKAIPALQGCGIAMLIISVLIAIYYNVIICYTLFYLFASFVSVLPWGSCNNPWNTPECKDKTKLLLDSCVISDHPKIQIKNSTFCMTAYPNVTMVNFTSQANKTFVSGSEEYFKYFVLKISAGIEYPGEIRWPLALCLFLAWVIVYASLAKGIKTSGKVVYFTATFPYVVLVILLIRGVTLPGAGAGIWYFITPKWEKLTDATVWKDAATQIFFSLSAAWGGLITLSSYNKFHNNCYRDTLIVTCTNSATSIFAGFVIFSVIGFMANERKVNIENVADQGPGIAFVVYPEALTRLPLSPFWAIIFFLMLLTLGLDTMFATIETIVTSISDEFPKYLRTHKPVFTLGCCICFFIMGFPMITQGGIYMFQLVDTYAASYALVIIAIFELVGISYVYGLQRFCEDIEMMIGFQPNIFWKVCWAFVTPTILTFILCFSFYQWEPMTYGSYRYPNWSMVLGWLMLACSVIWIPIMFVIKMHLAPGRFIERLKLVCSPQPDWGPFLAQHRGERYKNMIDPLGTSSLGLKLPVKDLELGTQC
Experiment: Inhibition of human glycine transporter-2 expressed in HEK293 cells assessed as reduction in [14C]glycine uptake preincubated for 10 mins followed by [14C]glycine addition measured after 3 hrs by scintillation proximity assay
Method in brief: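 HEK293 cells stably transfected with GlyT-2 (Geneticin-selected polyclonal population) were plated on poly-L-lysine-coated plates in DMEM/10% FBS and incubated overnight. The [¹⁴C]glycine uptake SPA was then run as for JAR cells: uptake buffer, 10 min room-temperature preincubation, 3 h incubation at 37 °C.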

IC50: > 75 µM
SMILES: CC(NC(=O)c1ccc(C(F)(F)F)cc1Cl)C1(N2CCN(S(=O)(=O)c3cn(C)nn3)CC2)CCC(F)(F)CC1 (stereo unspecified)
